ChEMBL document CHEMBL3102806, “1,2,4-Triazole/oxime hybrids as new strategy for nitric oxide donors: Synthesis, anti-inflammatory, ulceroginicity and antiproliferative activities” (Eur J Med Chem, 2014)

Assays:
[1] = tested on: HL-60(TB); assay: Growth inhibition of human HL-60(TB) cells assessed as cell growth at 10^-5 M after 48 hrs by sulforhodamine B assay relative to control; format: functional; settings: HL-60, 48 h, read-out: Activity
How it was run: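 NCI primary screen across about 60 human tumour cell lines. Single dose of 10^-5 M, 48 h incubation, sulforhodamine B protein-dye end point read spectrophotometrically. Reported as percent growth of treated cells versus untreated control cells.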

[2] = tested on: LOX IMVI; assay: Growth inhibition of human LOXIMVI cells assessed as cell growth at 10^-5 M after 48 hrs by sulforhodamine B assay relative to control; format: functional; settings: read-out: Activity
How it was run: (§1)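 NCI primary screen, one-dose format across about 60 human tumour cell lines. Single addition at 10^-5 M with 48 h incubation; SRB protein-binding dye end point read spectrophotometrically. Reported as percent growth of treated cells versus untreated controls.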

[3] = Induction of nitric oxide release in phosphate buffer at 10^-4 M at pH 7.4 after 4 hrs by Griess colorimetric method in presence of N-acetylcysteine; format: physicochemical; settings: pH 7.4, 4 h, 100 µM
How it was run: (§2)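 Final drug concentration 10^-4 M, added from DMF into 1:1 50 mM phosphate buffer (pH 7.4)/MeOH containing 5 × 10^-4 M N-acetylcysteine, at 37 °C. Nitrite read with Griess reagent after 10 min at room temperature, absorbance at 546 nm. Calibration with sodium nitrite standards (10–80 nmol/ml). Reported as mol NO per mol, n = 4 reaction mixtures.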

[4] = tested on: M14; assay: Growth inhibition of human M14 cells assessed as cell growth at 10^-5 M after 48 hrs by sulforhodamine B assay relative to control; format: functional; settings: M14, 48 h, read-out: Activity; how it was run: as §1
[5] = Induction of nitric oxide release in phosphate buffer at 10^-4 M at pH 7.4 after 6 hrs by Griess colorimetric method in presence of N-acetylcysteine; format: physicochemical; settings: pH 7.4, 6 h, 100 µM; how it was run: as §2
[6] = Induction of nitric oxide release in phosphate buffer at 10^-4 M at pH 7.4 after 2 hrs by Griess colorimetric method in presence of N-acetylcysteine; format: physicochemical; settings: pH 7.4, 2 h, 100 µM; how it was run: as §2
[7] = tested on: SK-MEL-2; assay: Growth inhibition of human SK-MEL-2 cells assessed as cell growth at 10^-5 M after 48 hrs by sulforhodamine B assay relative to control; format: functional; settings: SK-MEL-2, 48 h, read-out: Activity
How it was run: (§3)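 NCI primary screen across about 60 human tumour cell lines. Single dose of 10^-5 M, cultures incubated 48 h, end point by sulforhodamine B protein staining read spectrophotometrically. Results are given as percent growth of treated cells relative to untreated control cells.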

[8] = Induction of nitric oxide release in phosphate buffer at 10^-4 M at pH 7.4 after 3 hrs by Griess colorimetric method in presence of N-acetylcysteine; format: physicochemical; settings: pH 7.4, 3 h, 100 µM; how it was run: as §2
[9] = tested on: SF-295; assay: Growth inhibition of human SF295 cells assessed as cell growth at 10^-5 M after 48 hrs by sulforhodamine B assay relative to control; format: functional; settings: SF-295, 48 h, read-out: Activity; how it was run: as §1
[10] = tested on: HCT-15; assay: Growth inhibition of human HCT15 cells assessed as cell growth at 10^-5 M after 48 hrs by sulforhodamine B assay relative to control; format: functional; settings: HCT-15, 48 h, read-out: Activity
How it was run: (§4)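 NCI ~60 human tumour cell line screen. Single concentration of 10^-5 M added to cultures for 48 h. End point by sulforhodamine B protein staining read spectrophotometrically. Percent growth relative to untreated control cells.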

[11] = tested on: BT-549; assay: Growth inhibition of human BT549 cells assessed as cell growth at 10^-5 M after 48 hrs by sulforhodamine B assay relative to control; format: functional; settings: BT-549, 48 h, read-out: Activity; how it was run: as §4
[12] = tested on: PC-3; assay: Growth inhibition of human PC3 cells assessed as cell growth at 10^-5 M after 48 hrs by sulforhodamine B assay relative to control; format: functional; settings: PC-3, 48 h, read-out: Activity; how it was run: as §1
[13] = Growth inhibition of human RXF393 cells assessed as cell growth at 10^-5 M after 48 hrs by sulforhodamine B assay relative to control; format: functional; settings: RXF 393, 48 h, read-out: Activity; how it was run: as §1
[14] = tested on: NCI-H460; assay: Growth inhibition of human NCI-H460 cells assessed as cell growth at 10^-5 M after 48 hrs by sulforhodamine B assay relative to control; format: functional; settings: NCI-H460, 48 h, read-out: Activity; how it was run: as §1
[15] = Growth inhibition of human OVCAR5 cells assessed as cell growth at 10^-5 M after 48 hrs by sulforhodamine B assay relative to control; format: functional; settings: OVCAR-5, 48 h, read-out: Activity; how it was run: as §1
[16] = tested on: A498; assay: Growth inhibition of human A498 cells assessed as cell growth at 10^-5 M after 48 hrs by sulforhodamine B assay relative to control; format: functional; settings: A498, 48 h, read-out: Activity; how it was run: as §4
[17] = tested on: UACC-62; assay: Growth inhibition of human UACC62 cells assessed as cell growth at 10^-5 M after 48 hrs by sulforhodamine B assay relative to control; format: functional; settings: UACC-62, 48 h, read-out: Activity; how it was run: as §3
[18] = tested on: SK-MEL-28; assay: Growth inhibition of human SK-MEL-28 cells assessed as cell growth at 10^-5 M after 48 hrs by sulforhodamine B assay relative to control; format: functional; settings: SK-MEL-28, 48 h, read-out: Activity; how it was run: as §3
[19] = tested on: OVCAR-3; assay: Growth inhibition of human OVCAR3 cells assessed as cell growth at 10^-5 M after 48 hrs by sulforhodamine B assay relative to control; format: functional; settings: OVCAR-3, 48 h, read-out: Activity; how it was run: as §1
[20] = tested on: K562; assay: Growth inhibition of human K562 cells assessed as cell growth at 10^-5 M after 48 hrs by sulforhodamine B assay relative to control; format: functional; settings: K562, 48 h, read-out: Activity; how it was run: as §4
[21] = Growth inhibition of human SF539 cells assessed as cell growth at 10^-5 M after 48 hrs by sulforhodamine B assay relative to control; format: functional; settings: SF-539, 48 h, read-out: Activity; how it was run: as §1
[22] = tested on: MDA-MB-468; assay: Growth inhibition of human MDA-MB-468 cells assessed as cell growth at 10^-5 M after 48 hrs by sulforhodamine B assay relative to control; format: functional; settings: MDA-MB-468, 48 h, read-out: Activity; how it was run: as §1
[23] = tested on: SN12C; assay: Growth inhibition of human SN12C cells assessed as cell growth at 10^-5 M after 48 hrs by sulforhodamine B assay relative to control; format: functional; settings: read-out: Activity; how it was run: as §3
[24] = tested on: CCRF-CEM; assay: Growth inhibition of human CCRF-CEM cells assessed as cell growth at 10^-5 M after 48 hrs by sulforhodamine B assay relative to control; format: functional; settings: read-out: Activity; how it was run: as §4
[25] = tested on: TK-10; assay: Growth inhibition of human TK10 cells assessed as cell growth at 10^-5 M after 48 hrs by sulforhodamine B assay relative to control; format: functional; settings: TK-10, 48 h, read-out: Activity; how it was run: as §3
[26] = tested on: SR; assay: Growth inhibition of human SR cells assessed as cell growth at 10^-5 M after 48 hrs by sulforhodamine B assay relative to control; format: functional; settings: read-out: Activity; how it was run: as §3
[27] = tested on: NCI-H522; assay: Growth inhibition of human NCI-H522 cells assessed as cell growth at 10^-5 M after 48 hrs by sulforhodamine B assay relative to control; format: functional; settings: NCI-H522, 48 h, read-out: Activity; how it was run: as §1
[28] = tested on: Malme-3M; assay: Growth inhibition of human MALME-3M cells assessed as cell growth at 10^-5 M after 48 hrs by sulforhodamine B assay relative to control; format: functional; settings: read-out: Activity; how it was run: as §1

Row | Structure (SMILES) | growth at 10 µM [1] [%] | growth at 10 µM [2] [%] | Activity [3] [mol/mol] | growth at 10 µM [4] [%] | Activity [5] [mol/mol] | Activity [6] [mol/mol] | growth at 10 µM [7] [%] | Activity [8] [mol/mol] | growth at 10 µM [9] [%] | growth at 10 µM [10] [%] | growth at 10 µM [11] [%] | growth at 10 µM [12] [%] | growth at 10 µM [13] [%] | growth at 10 µM [14] [%] | growth at 10 µM [15] [%] | growth at 10 µM [16] [%] | growth at 10 µM [17] [%] | growth at 10 µM [18] [%] | growth at 10 µM [19] [%] | growth at 10 µM [20] [%] | further results
1 | C/C(=N\O)c1ccc(NC(=O)CSc2nnc(-c3ccccc3)n2-c2ccccc2)cc1 | 90.4 | 82.9 | 0.23 | 100 | 0.16 | 0.15 | 97.7 | 0.2 | 52.6 | 84 | 75.3 | 104 | 72.5 | -34.7 | 84.7 | 63.7 | 76.7 | 48.6 | 87.3 | 95.8 | growth at 10 µM [21]: 97.2%; growth at 10 µM [22]: 90.4%; growth at 10 µM [23]: 76.2%; growth at 10 µM [24]: 92%; growth at 10 µM [25]: 73.7%; growth at 10 µM [26]: 106%; growth at 10 µM [27]: 53.3%; growth at 10 µM [28]: 91.8%
2 | COc1ccc(-c2nnc(SCC(=O)Nc3ccc(/C(C)=N/O)cc3)n2-c2ccccc2)cc1OC | 77.3 | 80.1 | 0.39 | 89.9 | 0.31 | 0.2 | 57.6 | 0.23 | 39.1 | 98.6 | 65.2 | 110 | 32.4 | 102 | 97 | 91.8 | 82.8 | 87.3 | 82 | 105 | growth at 10 µM [21]: 43%; growth at 10 µM [22]: 78.5%; growth at 10 µM [23]: 71.8%; growth at 10 µM [24]: 98.5%; growth at 10 µM [25]: 41.1%; growth at 10 µM [26]: 95.4%; growth at 10 µM [27]: 35.3%; growth at 10 µM [28]: 61.8%
